Data as given in ChEMBL document CHEMBL1143577, “Syntheses and biological activities of rebeccamycin analogues with uncommon sugars” (J Med Chem, 2005).

Columns and labels:
K562 = experiment: Inhibitory concentration against […] leukemia cell line in MTS assay; format: functional, cell-based; details: Homo sapiens
Procedure, shortened: (§1)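 Cells grown in RPMI 1640 with 10% FBS, 1% nonessential amino acids, penicillin-streptomycin, 37 °C, 5% CO2. Exponentially growing cells were then exposed to a range of compound concentrations for 72 h. MTS (2 mg/mL) plus PMS (25 µM) was added for 3 h, and absorbance was read at 490 nm. IC50 came from dose-response curves of % growth versus untreated control.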

SW-620 = experiment: Inhibitory concentration against SW620 colorectal carcinoma cell line in MTS assay; format: functional, cell-based, Homo sapiens; procedure, shortened: as §1

Row | SMILES | IC50 (K562) [µM] | IC50 (SW-620; Homo sapiens, SW-620) [µM] | IC50 (SW-620; sw-620) [µM]
1 | O=C1c2c(c3c4ccccc4n(C4OC(COCc5ccccc5)C(OCc5ccccc5)C(OCc5ccccc5)C4OCc4ccccc4)c3c3[nH]c4ccccc4c23)C(=O)N1CCCn1ccnc1 (stereo not drawn) | > 50 | > 50 | –
2 | CN1C(=O)c2c(c3c4ccccc4[nH]c3c3[nH]c4ccccc4c23)C1=O | 40 | > 100 | –
3 | CC1OC(n2c3ccccc3c3c4c(c5c6ccccc6[nH]c5c32)C(=O)N(C)C4=O)CC(O)C1O (stereo in doubt; 6) | – | – | 34
4 | CC1OC(n2c3ccccc3c3c4c(c5c6ccccc6[nH]c5c32)C(=O)OC4=O)CC(N)C1O (stereo not drawn) | 55 | > 100 | –
5 | CC1OC(n2c3ccccc3c3c4c(c5c6ccccc6[nH]c5c32)C(=O)OC4=O)CC(NCc2ccccc2)C1O (stereo not drawn) | 53 | 76 | –
6 | CC1OC(n2c3ccccc3c3c4c(c5c6ccccc6[nH]c5c32)C(=O)N(N)C4=O)CC(O)C1O (stereo not drawn) | > 100 | > 100 | –

Continued by falling IC50 (K562), values first:

Row | IC50 (K562) [µM] | IC50 (SW-620; Homo sapiens, SW-620) [µM] | IC50 (SW-620; sw-620) [µM] | SMILES
7 | 34 | > 100 | – | CC1OC(n2c3ccccc3c3c4c(c5c6ccccc6[nH]c5c32)C(=O)N(C)C4=O)CC(NCc2ccccc2)C1O (stereo not drawn)
8 | 26 | 24 | – | CC1OC(n2c3ccccc3c3c4c(c5c6ccccc6[nH]c5c32)C(=O)N(C)C4=O)CC(O)C1O (stereo in doubt; 5)
9 | 12 | 13 | – | CN1C(=O)c2c(c3c4ccccc4n(C4CC(O)C(O)C(CO)O4)c3c3[nH]c4ccccc4c23)C1=O (stereo not drawn)
10 | 6 | 4 | – | CO[C@H]1[C@H](O)[C@@H](O)[C@H](n2c3c(Cl)cccc3c3c4c(c5c6cccc(Cl)c6[nH]c5c32)C(=O)NC4=O)O[C@@H]1CO [REBECCAMYCIN]
11 | 4 | 2 | – | O=C1c2c(c3c4ccccc4n(C4OC(CO)C(O)C(O)C4O)c3c3[nH]c4ccccc4c23)C(=O)N1CCCn1ccnc1 (stereo not drawn)
12 | 3 | 5 | – | CN1C(=O)c2c(c3c4ccccc4n(C4OC(CO)C(O)C(O)C4O)c3c3[nH]c4ccccc4c23)C1=O (stereo not drawn)
